# In ChEMBL document CHEMBL2146421, “Synthesis and anticonvulsant activity of some new thiazolo[3,2-a][1,3]diazepine, benzo[d]thiazolo[5,2-a][12,6]diazepine and benzo[d]oxazolo[5,2-a][12,6]diazepine analogues” (Eur J Med Chem, 2011):
# Columns and labels:
# [1] = test system: Mus musculus; experiment: Neurotoxicity in Swiss albino mouse assessed as inability to climb up backwards in a glass tube within 30 seconds at 1.38 mmol/kg, ip measured after 15 and 25 mins by Chimney test; format: toxicity, organism-based; settings: in vivo
# In short: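 Chimney test: at 15 and 25 min after dosing, inability of mice to climb backwards up a glass tube (25 cm long, 3 cm inner diameter) within 30 s was scored as neurological deficit.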
# [2] = Toxicity in Swiss albino mouse assessed as mortality at 1.38 mmol/kg, sc; format: organism-based; settings: in vivo, read-out: Activity
# [3] = test system: Mus musculus; experiment: Anticonvulsant activity in Swiss albino mouse assessed as protection against pentylenetetrazole-induced convulsion at 1.38 mmol/kg, ip treated after 30 mins of pentylenetetrazole measured for 30 mins; format: functional
# [4] = test system: Mus musculus; experiment: Anticonvulsant activity in Swiss albino mouse assessed as protection against maximal electroshock-induced convulsion at 3.0 mmol/kg, ip […]; format: functional
# In short: (§1)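 Test agent given i.p. to mice; 30 min later electric shock applied through the ears, animals released immediately to observe maximal seizure; percentage protected recorded (10 animals per dose in dose-response runs).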
# [5] = test system: Mus musculus; experiment: Anticonvulsant activity in Swiss albino mouse assessed as protection against bicuculline-induced convulsion at 0.75 mmol/kg, ip […] measured for 30 mins; format: functional
# In short: (§2)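 Mice (6 per compound) dosed i.p.; 30 min later given bicuculline 1 mg/kg s.c. (freshly dissolved in 1 ml warmed 0.1 N HCl, made up with 0.9% NaCl), then observed 30 min; percentage anticonvulsion (animals protected) calculated. Dose-response runs used 10 animals per dose.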
# [6] = test system: Mus musculus; experiment: Neurotoxicity in Swiss albino mouse assessed as effect on motor activity at 3 mmol/kg, ip after 30 mins; format: toxicity, organism-based; settings: in vivo, 0.5 h
# In short: (§3)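 Motor activity measured with an activity meter at 0 and 30 min after i.p. dosing, zero time taken as 100%.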
# [7] = test system: Mus musculus; experiment: Hypnotic activity in Swiss albino mouse assessed as righting reflex at 3 mmol/kg, ip; format: ADME, organism-based; settings: in vivo
# [8] = test system: Mus musculus; experiment: Anticonvulsant activity in Swiss albino mouse assessed as protection against pentylenetetrazole-induced convulsion at 0.75 mmol/kg, ip treated after 30 mins of pentylenetetrazole measured for 30 mins; format: functional
# [9] = test system: Mus musculus; experiment: Neurotoxicity in Swiss albino mouse assessed as inability to climb up backwards in a glass tube within 30 seconds at 1.5 mmol/kg, ip measured after 15 and 25 mins by Chimney test; format: toxicity, organism-based; settings: in vivo
# In short: (§4)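 Chimney test: 15 and 25 min after i.p. dosing (3.0, 1.5, 0.75, 0.375 mmol/kg), inability of mice to climb backwards up a glass tube 25 cm long, 3 cm inner diameter, within 30 s recorded as neurological deficit.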
# [10] = test system: Mus musculus; experiment: Anticonvulsant activity in Swiss albino mouse assessed as protection against maximal electroshock-induced convulsion at 0.75 mmol/kg, ip […]; format: functional; in short: as §1
# [11] = test system: Mus musculus; experiment: Anticonvulsant activity in Swiss albino mouse assessed as protection against bicuculline-induced convulsion at 3.0 mmol/kg, ip […] measured for 30 mins; format: functional; in short: as §2
# [12] = Toxicity in Swiss albino mouse assessed as mortality at 3 mmol/kg, ip measured 7 to 11 mins before pentylenetetrazole challenge; format: organism-based; settings: in vivo, read-out: Activity
# In short: (§5)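 Compounds given i.p. at 3.0, 1.5, 0.75 and 0.375 mmol/kg to 6 mice per compound. Deaths occurring before the PTZ injection were recorded. PTZ (83 mg/kg s.c.) followed 30 min after compound dosing.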
# [13] = test system: Mus musculus; experiment: Anticonvulsant activity in Swiss albino mouse assessed as protection against maximal electroshock-induced convulsion at 0.37 mmol/kg, ip […]; format: functional
# In short: (§6)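 Test compound given i.p. to mice; 30 min later, electric shock was applied through the ears while the mice were hand-restrained. The mice were then released to observe the maximal seizure. Each dose was tested in 10 animals and the percentage protected was recorded.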
# [14] = test system: Mus musculus; experiment: Hypnotic activity in Swiss albino mouse assessed as righting reflex at 1.5 mmol/kg, ip; format: ADME, organism-based; settings: in vivo
# [15] = test system: Mus musculus; experiment: Anticonvulsant activity in Swiss albino mouse assessed as protection against pentylenetetrazole-induced convulsion at 3 mmol/kg, ip treated after 30 mins of pentylenetetrazole measured for 30 mins; format: functional
# [16] = test system: Mus musculus; experiment: Neurotoxicity in Swiss albino mouse assessed as effect on motor activity at 1.5 mmol/kg, ip after 30 mins; format: toxicity, organism-based; settings: in vivo, 0.5 h; in short: as §3
# [17] = organism: Mus musculus; experiment: Protective index, ratio of TD50 for Swiss albino mouse to ED50 for anticonvulsant activity in Swiss albino mouse; format: functional
# In short: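 TD50 (median sedative dose) divided by ED50 (median effective dose), from dose-response curves at 10 mice per dose; 95% confidence limits given.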
# [18] = test system: Mus musculus; experiment: Hypnotic activity in Swiss albino mouse assessed as righting reflex at 0.75 mmol/kg, ip; format: ADME, organism-based; settings: in vivo
# [19] = Toxicity in Swiss albino mouse assessed as mortality at 0.75 mmol/kg, ip measured 7 to 11 mins before pentylenetetrazole challenge; format: organism-based; settings: in vivo, read-out: Activity; in short: as §5
# [20] = Toxicity in Swiss albino mouse assessed as mortality at 1.5 mmol/kg, ip measured 7 to 11 mins before pentylenetetrazole challenge; format: organism-based; settings: in vivo, read-out: Activity; in short: as §5
# [21] = test system: Mus musculus; experiment: Anticonvulsant activity in Swiss albino mouse assessed as protection against bicuculline-induced convulsion at 0.37 mmol/kg, ip […] measured for 30 mins; format: functional; in short: as §2
# [22] = test system: Mus musculus; experiment: Neurotoxicity in Swiss albino mouse assessed as effect on motor activity at 0.75 mmol/kg, ip after 30 mins; format: toxicity, organism-based; settings: in vivo, 0.5 h; in short: as §3
# [23] = test system: Mus musculus; experiment: Anticonvulsant activity in Swiss albino mouse assessed as protection against pentylenetetrazole-induced convulsion at 0.37 mmol/kg, ip treated 30 mins before pentylenetetrazole measured for 30 mins
# [24] = test system: Mus musculus; experiment: Neurotoxicity in Swiss albino mouse assessed as inability to climb up backwards in a glass tube within 30 seconds at 0.37 mmol/kg, ip measured after 15 and 25 mins by Chimney test; format: toxicity, organism-based; settings: in vivo; in short: as §4
# [25] = test system: Mus musculus; experiment: Anticonvulsant activity in Swiss albino mouse assessed as protection against pentylenetetrazole-induced convulsion at 1.5 mmol/kg, ip treated after 30 mins of pentylenetetrazole measured for 30 mins; format: functional
# [26] = Toxicity in Swiss albino mouse by Spearman-Karber method; format: organism-based; settings: in vivo
# In short: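 LD50 in mice was determined by the Spearman–Karber method, with doses chosen at equal logarithmic intervals. 95% confidence limits were reported.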
# [27] = Toxicity in ip dosed Swiss albino mouse assessed as sedative effect; format: organism-based; settings: in vivo
# [28] = test system: Mus musculus; experiment: Anticonvulsant activity in Swiss albino mouse assessed as protection against picrotoxin-induced convulsion at 1.5 mmol/kg, ip […] measured for 30 mins; format: functional
# In short: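 Test compound given i.p.; 30 min later, picrotoxin 3.15 mg/kg s.c. was injected. Picrotoxin was freshly dissolved in 1 ml warmed 0.1 N HCl and made up with 0.9% NaCl. Each dose was tested in 10 animals and the percentage of mice protected from clonic convulsions was recorded.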
# [29] = test system: Mus musculus; experiment: Anticonvulsant activity in ip dosed Swiss albino mouse assessed as protection against maximal electroshock-induced convulsion; format: functional; in short: as §1
# [30] = test system: Mus musculus; experiment: Anticonvulsant activity in Swiss albino mouse assessed as protection against bicuculline-induced convulsion at 1.5 mmol/kg, ip […] measured for 30 mins; format: functional; in short: as §2
# [31] = test system: Mus musculus; experiment: Anticonvulsant activity in Swiss albino mouse assessed as protection against maximal electroshock-induced convulsion at 1.5 mmol/kg, ip […]; format: functional; in short: as §6
# [32] = test system: Mus musculus; experiment: Neurotoxicity in Swiss albino mouse assessed as inability to climb up backwards in a glass tube within 30 seconds at 3 mmol/kg, ip measured after 15 and 25 mins by Chimney test; format: toxicity, organism-based; settings: in vivo; in short: as §4
# [33] = Therapeutic index, ratio of LD50 for Swiss albino mouse to ED50 for anticonvulsant activity in Swiss albino mouse; format: organism-based; settings: in vivo, read-out: Ratio LD50/ED50
# In short: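 TI was calculated as LD50/ED50. ED50 came from dose-response curves in 10 mice per dose. LD50 was determined by the Spearman–Karber method, with doses at equal logarithmic intervals.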
# [34] = test system: Mus musculus; experiment: Neurotoxicity in Swiss albino mouse assessed as inability to climb up backwards in a glass tube within 30 seconds at 0.75 mmol/kg, ip measured after 15 and 25 mins by Chimney test; format: toxicity, organism-based; settings: in vivo; in short: as §4
smiles,measurement,setting,value
CCCC(CCC)C(=O)[O-].[Na+] [VALPROATE SODIUM],Activity,[1],100%
same,mortality,[2],0%
same,Activity,[3],100%
O=C1CCCN2C(=N1)Oc1ccc(Cl)cc12,Activity,[4],70%
same,Activity,[5],20%
same,Activity,[6],80%
same,Activity,[7],17%
same,Activity,[8],33%
same,Activity,[9],50%
same,Activity,[10],0%
same,Activity,[11],100%
same,mortality,[12],0%
same,Activity,[13],0%
same,Activity,[14],0%
same,Activity,[15],100%
same,Activity,[16],50%
same,Ratio TD50/ED50,[17],1.41
same,Activity,[18],0%
same,mortality,[19],0%
same,mortality,[20],0%
same,Activity,[21],0%
same,Activity,[22],33%
same,Activity,[23],0%
same,Activity,[24],0%
same,Activity,[25],67%
same,LD50,[26],537 mg/kg
same,TD50,[27],355 mg/kg
same,Activity,[28],40%
same,ED50,[29],251 mg/kg
same,Activity,[30],50%
same,Activity,[31],10%
same,Activity,[32],100%
same,selectivity ratio,[33],2.14
same,Activity,[34],17%
